The values that follow come from article PMC6720533 (Biomolecules & Therapeutics, 2019).

One experiment deals with SEM cells. The experiment in a line: WST-1 metabolic activity assay. In kind it is cell-based. Particulars: Homo sapiens, 72 h, read-out: metabolic activity. The procedure, abridged: (§1)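 Test compound came from a 10 mM DMSO stock. Cells were seeded at 5×10^4/well in triplicate with 5 or 10 μM final compound; controls got matched DMSO. After 72 h at 37°C, 5% CO2, WST-1 was added for a further 3 h. Absorbance was read at 450 nm (reference 620 nm), and metabolic activity given as % of DMSO control.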

For a further experiment, the system named is RS4;11 cells. Briefly: WST-1 metabolic activity assay. Format: cell-based. The settings on record: Homo sapiens, RS4-11, 72 h, read-out: metabolic activity. The procedure, abridged: as §1
The next experiment deals with CEM cells. The experiment in a line: WST-1 metabolic activity assay. In kind it is cell-based. The settings on record: Homo sapiens, CCRF-CEM, 72 h, read-out: metabolic activity. Put shortly:
as §1
For orientation: Tetrazolium dyes change colour on reduction, which living cells bring about.

Another experiment concerns Jurkat cells. The experiment in a line: WST-1 metabolic activity assay. Format: cell-based. Particulars: Homo sapiens, 72 h, read-out: metabolic activity. The procedure, abridged: as §1
For a further experiment, the target named is recombinant human CK2α1 (Homo sapiens, UniProt P68400). Briefly: CK2 kinase activity assay. Format: biochemical. Particulars: 10 μM ATP, 60 min. Put shortly:
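Recombinant human CK2α1 (50 ng) was incubated with 2.5 μg CK2α1 substrate, 10 μM ATP, and test compound, reference inhibitor or DMSO for 60 min at room temperature. ADP-Glo reagent stopped the reaction and depleted remaining ATP. Detection reagent then converted ADP to ATP for luciferase/luciferin luminescence, which tracks the ADP formed as the measure of kinase activity.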

Chain of recombinant human CK2α1 (P68400 whole entry): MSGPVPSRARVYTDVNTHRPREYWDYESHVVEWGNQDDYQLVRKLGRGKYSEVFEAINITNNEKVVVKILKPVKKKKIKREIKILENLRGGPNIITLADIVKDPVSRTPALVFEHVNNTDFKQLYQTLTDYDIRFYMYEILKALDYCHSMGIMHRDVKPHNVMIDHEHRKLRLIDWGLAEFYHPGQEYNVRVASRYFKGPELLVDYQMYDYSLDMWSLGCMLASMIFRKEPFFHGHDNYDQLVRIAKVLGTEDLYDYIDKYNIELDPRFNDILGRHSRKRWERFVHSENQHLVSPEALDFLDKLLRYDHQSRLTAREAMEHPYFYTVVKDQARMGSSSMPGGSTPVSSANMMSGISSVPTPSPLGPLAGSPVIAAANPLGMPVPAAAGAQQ

With `O=c1c2ccccc2nc2n1Cc1cc(F)ccc1-2` [FX-6, 2-Fluoroisoindolo[1,2-b]quinazolin-10(12H)-one], in the experiment on SEM cells, the activity at 5 µM was found to be 72.1% and the activity at 10 µM worked out at 51.4%. Also, in the experiment on RS4;11 cells, the activity at 5 µM came to 76.6% and the activity at 10 µM is 67.1%. Also, in the experiment with CEM cells, the viability at 5 µM was 93.2% and the viability at 10 µM stood at 107%. In addition, in the experiment with Jurkat cells, the viability at 5 µM was found to be 105% and the viability at 10 µM worked out at 97.5%.

As to `Cc1ccc2cc(-c3ccccc3)nc(N)c2c1` [FX-43, 7-Methyl-3-phenylisoquinolin-1-amine], in the experiment on SEM cells, the activity at 5 µM came to 94.7% and the activity at 10 µM amounted to 94.3%. For the same compound, in the experiment on Jurkat cells, the viability at 5 µM is 107% and the viability at 10 µM worked out at 104%.

Regarding `COc1ccc2c(N)nc(-c3ccccc3)cc2c1` [FX-42, 6-Methoxy-3-phenylisoquinolin-1-amine], in the experiment on SEM cells, the activity at 5 µM was determined as 66.7% and the activity at 10 µM amounted to 24.5%. Besides, in the experiment with Jurkat cells, the viability at 5 µM was 88.4% and the viability at 10 µM amounted to 32.4%.

On to `O=C(O)c1ccc2c(c1)nc(Nc1cccc(Cl)c1)c1ccncc12` [CX-4945, reference compound], for which, on recombinant human CK2α1 (0.1 μM), the CK2 enzyme activity result is reported as “Reduction of CK2 enzyme activity”. In addition, the “CK2 enzyme activity compared to DMSO (100%)” value at recombinant human CK2α1 (1 μM) is reported as 3.4 ± 0.3%.

With `Cc1ccc2c(=O)n3c(nc2c1)-c1ccccc1C3` [FX-4, 7-Methylisoindolo[1,2-b]quinazolin-10(12H)-one], in the experiment on SEM cells, the activity at 5 µM is 96.8% and the activity at 10 µM was determined as 64.9%. Besides, in the experiment on RS4;11 cells, the activity at 5 µM was determined as 91.2% and the activity at 10 µM stood at 85.9%. Also, in the experiment with CEM cells, the viability at 5 µM was 102% and the viability at 10 µM was found to be 90.6%. In addition, in the experiment on Jurkat cells, the viability at 5 µM was 90.4% and the viability at 10 µM turned out to be 86.6%.

On to `Cc1cc(C)c2nc3n(c(=O)c2c1)Cc1ccccc1-3` [FX-8, 6,8-Dimethylisoindolo[1,2-b]quinazolin-10(12H)-one], for which the activity at 5 µM in the experiment on SEM cells stood at 23.3%; in the experiment with RS4;11 cells it was 61.5%. Also, the figures for the activity at 10 µM in the experiment with SEM cells and in the experiment on RS4;11 cells were 14.5% and 55.8%, respectively. Besides, the viability at 5 µM amounted to 97% in the experiment with CEM cells and 95.2% with Jurkat cells. In addition, the viability at 10 µM in the experiment on CEM cells is 85%; in the experiment with Jurkat cells it was 92.5%.

With `O=c1c2cc(Cl)ccc2nc2n1Cc1ccccc1-2` [FX-3, 8-Chloroisoindolo[1,2-b]quinazolin-10(12H)-one], the activity at 5 µM in the experiment with SEM cells was found to be 32%; in the experiment on RS4;11 cells, 73.8%. For the same compound, the activity at 10 µM in the experiment with SEM cells amounted to 26.7%; with RS4;11 cells, 40.2%. Moreover, the viability at 5 µM was determined as 76.2% with CEM cells and 57.9% with Jurkat cells. Further, the values for the viability at 10 µM with CEM cells and in the experiment on Jurkat cells were 86% and 77%, respectively.

With `CC(=O)c1ccc2c(=O)n3c(nc2c1)-c1ccccc1C3` [FX-1, 7-Acetylisoindolo[1,2-b]quinazolin-10(12H)-one], the activity at 5 µM in the experiment with SEM cells was 107%; with RS4;11 cells, 99.3%. In addition, the activity at 10 µM in the experiment with SEM cells came to 97.7%; in the experiment on RS4;11 cells it was 94.4%. Besides, the values for the viability at 5 µM with CEM cells and with Jurkat cells were 87.1% and 93.4%, respectively. Further, the viability at 10 µM is 83.9% with CEM cells and 68.5 ± 14.8% in the experiment with Jurkat cells.

Consider `Cc1ccc2nc3n(c(=O)c2c1)Cc1ccccc1-3` [FX-7, 8-Methylisoindolo[1,2-b]quinazolin-10(12H)-one], for which, in the experiment with SEM cells, the activity at 5 µM was 52.1% and the activity at 10 µM stood at 25.2%. For the same compound, in the experiment with RS4;11 cells, the activity at 5 µM stood at 61.3% and the activity at 10 µM turned out to be 49.4%. Further, in the experiment with CEM cells, the viability at 5 µM stood at 96.1% and the viability at 10 µM was 85%. Besides, in the experiment with Jurkat cells, the viability at 5 µM is 91.4% and the viability at 10 µM turned out to be 84.3%.

As for `O=c1c2ccc(F)cc2nc2n1Cc1ccccc1-2` [FX-2, 7-Fluoroisoindolo[1,2-b]quinazolin-10(12H)-one], in the experiment with SEM cells, the activity at 5 µM was 100% and the activity at 10 µM was 69.8%. Also, in the experiment with RS4;11 cells, the activity at 5 µM stood at 97.3% and the activity at 10 µM turned out to be 79.8%. Also, in the experiment on CEM cells, the viability at 5 µM worked out at 86.3% and the viability at 10 µM amounted to 77.2%. Further, in the experiment on Jurkat cells, the viability at 5 µM stood at 81.3% and the viability at 10 µM is 54.3%.

Regarding `Cc1ccc2c(=O)n3c(nc2c1)-c1ccc(F)cc1C3` [FX-5, 2-Fluoro-7-methylisoindolo[1,2-b]quinazolin-10(12H)-one], in the experiment on SEM cells, the activity at 5 µM is 91.7% and the activity at 10 µM came out at 74.7%. Moreover, in the experiment on RS4;11 cells, the activity at 5 µM stood at 91.4% and the activity at 10 µM worked out at 86.7%. Further, in the experiment with CEM cells, the viability at 5 µM turned out to be 101% and the viability at 10 µM was determined as 95%. Further, in the experiment on Jurkat cells, the viability at 5 µM was 94% and the viability at 10 µM is 96.5%.
